From PubChem BioAssay
HIV Rev-RRE inh – HIV Rev-RRE protein-RNA interaction inhibition; Rev peptide-RRE RNA binding, FRET; inhibition, % at 8 µM; hit rate 0.79% among 97,000;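 active means inhibition above the screen-wide mean plus 3 SD, cut at about 35% in these data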
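Assay system: labelled RRE RNA duplex and labelled Rev peptide / Medium: HEPES pH 7.5 salt buffer with EDTA / Reagent: labelled Rev peptide / Schedule: 5 + 15 min at 25 °C / Signal: FRET, excitation 480 nm, emission 540 nm donor and 671 nm acceptor / Benchmarks: DMSO and neomycin B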
LYP act – LYP (human) phosphatase activation. Q9Y2R2. recombinant LYP, DiFMUP fluorescence; 0 = plate median, 100 = signal doubled. activation, % at 2 µM. hit rate 0.11% among 96,000. AID 697;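 active means activation at 2 µM above a set limit, the mean plus 5 SD, cut at about 37% in these data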
PTK2B oligo ant – antagonists of human Pyk2 oligomerization. Q293 cells, Pyk2 FERM NanoBiT luminescence; stronger effect = lower value. z-score (the deposit names both 25 µM and 10 µM). hit rate 0.83% among 99,000;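 active means Z-score of -3 or lower, scaled per plate to the spread of control and sample wells; inactive means z-score above -3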;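 further: negative z-score means lost luminescence so less FERM oligomerization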
PTPN22 inh 2 – inhibitors of human LYP (PTPN22) phosphatase; inhibition, % at 2 µM; AID 640; recombinant LYP catalytic domain, DiFMUP fluorescence; Q9Y2R2; hit rate 0.21% among 96,000;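 active means inhibition at 2 µM at or above a set limit, the screen mean plus 3 SD, cut at about 24% in these data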
Numbers stand for hits; 0 = inactive; - = no result shown; [ ] = remark or other dose. A selection: hits, their analogues and other compounds. The true share with any hit is near 1.8%.

SMILES	HIV Rev-RRE inh	LYP act	PTK2B oligo ant	PTPN22 inh 2
CCOC(=O)CSc1nc(Nc2ccc3c(c2)OCO3)c2ccccc2n1	0	0	-3	0
CCOc1cc(C2C(C#N)=C(N)OC(C)=C2C(C)=O)cc(Br)c1O (configuration not stated)	50	0	0	0
CCOC(=O)C1=C(O)/C(=C/c2cc(OC)c(OC)c(OC)c2)SC1=Nc1ccc(OC)cc1	0	0	0	0
COc1ccc(OC)c(CN2CCCC(CO)C2)c1 (configuration not stated)	0	0	0	0
CCCCn1nnc(NC(=O)CC23CC4CC(CC(C4)C2)C3)n1	0	0	0	0
CC1(C)NC(=O)N(CC(=O)Nc2nc(-c3ccc(F)cc3)cs2)C1=O	0	0	0	0
Cn1c(N)c(C(=O)c2cc(-c3ccccn3)nc3ccccc23)c(=O)[nH]c1=O	0	0	0	0
CCS(=O)(=O)N1Cc2ccccc2CC1C(=O)OCC(=O)Nc1ccc(C)cc1 (configuration not stated)	0	0	0	0
Nc1nnc(SCC(=O)Nc2ccc(S(=O)(=O)N3CCOCC3)cc2)s1	0	0	0	26
O=C1S/C(=C\c2ccc(N3CCOCC3)o2)C(=O)N1Cc1c(F)cccc1Cl	121[fluorescence artefact?]	0	0	0
O=[N+]([O-])c1cccc(/C=C/c2nc(C=Nc3ccc4ccccc4c3)c(O)o2)c1	49	0	0	0
COc1ccc(NC(=O)CN2CCN(C3c4ccccc4-c4ccccc43)CC2)cc1	0	0	0	0
O=C(Nn1nnnc1Nc1ccccc1)C12CC3CC(CC(C3)C1)C2	-	-	0	-
CCCCCOC(=O)c1ccccc1C(=O)O	-	-	0	-
CCOC(=O)c1cnc2ccc(C)cc2c1Sc1ccccc1C(=O)OC	0	0	-4.3	0
CCc1nc(SCC(=O)Nc2nnc(CC)s2)c2c(C)c(C)sc2n1	0	0	0	0
Cc1ccc(C(=O)Nc2cccc(N(C)S(C)(=O)=O)c2)cc1S(=O)(=O)Nc1ccccc1	0	0	-3.1	0
C=CCNC(=O)c1onc(CSc2ccc(F)cc2)c1C(=O)NCCOC	0	0	-	0
O=c1c2cc(-c3ccccc3)sc2ncn1/N=C/c1ccco1	0	0	0	0
COc1ccc(C2C(C#N)=C(N)N(c3sc4c(c3C#N)CCCC4)C3=C2C(=O)CC(C)(C)C3)cc1OC (configuration not stated)	0	0	0	26
CS(=O)(=O)N(CC(=O)NCc1ccc2c(c1)OCO2)Cc1ccccc1	0	0	0	0
COc1ccc(-c2cc(C3CCN(c4ccc(C(C)=O)cc4[N+](=O)[O-])CC3)[nH]n2)cc1	0	0	-3.2	0
CN1CCN(C(=O)CSc2nc(-c3cccs3)ccc2C#N)CC1	0	0	0	0
CCOC(=O)c1ccc(NC(=O)CC2NCCNC2=O)cc1 (configuration not stated)	0	0	0	32
COc1ccccc1OCC(=O)Nc1sc2c(c1C(=O)NCC1CCCO1)CCC2 (configuration not stated)	0	0	0	0
SMILES	HIV Rev-RRE inh	LYP act	PTK2B oligo ant	PTPN22 inh 2
O=C(C1=C(O)C(=O)N(c2ncccn2)C1c1ccc(Cl)c(Cl)c1)c1ccco1 (configuration not stated)	51	0	0	0
Cc1c(CCOC(=O)CC23CC4CC(CC(C4)C2)C3)sc[n+]1Cc1ccccc1	0	0	0	0
CN1CC=C2C(C#N)=C(N)C(C#N)(C#N)C(Cc3ccccc3)C2C1 (configuration not stated)	72	0	0	0
Cc1ccc([C@@H]2C3COCC=C3C(C#N)=C(N)C2(C#N)C#N)o1 (some centres not stated)	42	0	0	0
CC1CCN(c2ccc(C(=O)NCc3cccs3)cn2)CC1	-	-	0	-
COc1ccc(/C=C2\SC(c3ccc(C)cc3)=NC2=O)cc1OC	113[fluorescence artefact?]	0	0	0
CCOC(=O)C1=C(C)NC(C)=C(C(=O)OCC)C1c1sccc1C	0	0	-3.3	0
Cc1ccc(C)c(Nc2c([N+](=O)[O-])cc(C(=O)N3CC(=O)Nc4ccccc43)cc2[N+](=O)[O-])c1	0	0	-3	0
O=[N+]([O-])c1ccc(N2CCN(CCO)CC2)cc1Sc1nc2ccccc2[nH]1	0	0	-	0
COc1ccc(NC(=O)CN(c2cc(C)cc(C)c2)S(=O)(=O)c2c(C)n[nH]c2C)cc1	0	0	-	0
Cc1cc(-c2ccccc2C(=O)O)on1	0	0	0	0
O=C(NCc1ccccc1)/C(NC(=O)c1ccccc1)=C(/Sc1ccccn1)c1ccccc1	0	0	-4.1	0
Clc1cccc(CSc2nnc(-c3sccc3-n3cccc3)o2)c1	0	0	-3.2	0
CCOC(=O)c1sc(NC(=O)Nc2ccc(Cl)cc2)nc1C	0	0	0	0
Clc1ccc(CSc2nnc(-c3sccc3-n3cccc3)o2)cc1	0	0	-3.2	0
